Active and inactive are the calls of the source. The rule behind the calls is not given here.
Key:
[1] = molecular target: T1, D(2) dopamine receptor (Rattus norvegicus, UniProt P61169); experiment: In vitro binding affinity against cloned mammalian Dopamine receptor D2 expressed in CHO cells using [3H]U-86170 as radioligand; format: cell-based; settings: read-out: Ki
In short: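 Membranes from CHO cells (20-60 μg protein) in 20 mM HEPES, 10 mM MgSO4, pH 7.4. Nonspecific binding defined with excess haloperidol. 11 concentrations, each in duplicate. Incubated 1 h at room temperature, then filtered and counted. IC50 from a one-site competition fit, converted to Ki by Cheng-Prusoff.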

[2] = system: Rattus norvegicus; experiment: In vivo changes in different brain area levels of 5-HTP in reserpinized rat corpus striatum.; format: functional
In short: (§1)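 Male Sprague-Dawley rats (200-300 g) pretreated with reserpine 5 mg/kg sc 18 h before. Injection volume 5 mL/kg at neutral pH. Brain-region 5-HTP measured by HPLC with electrochemical detection. Dose-response curves used four to six doses, n = 4.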

[3] = system: Rattus norvegicus; experiment: In vivo for biochemical effect against brain area levels of 5-HTP in reserpinized rat hemispheres (mainly cortex).; format: functional
In short: (§2)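 Male Sprague-Dawley rats (200-300 g) pretreated with reserpine 5 mg/kg sc 18 h before. Injection volume 5 mL/kg, test solutions at neutral pH. DOPA and 5-HTP in limbic system, striatum and hemispheres measured by HPLC with electrochemical detection. Dose-response curves from four to six dose levels (n = 4) per brain area.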

[4] = molecular target: 5-hydroxytryptamine receptor 1D (Homo sapiens, UniProt P28221); experiment: In vitro binding affinity against cloned mammalian 5-hydroxytryptamine 1D receptor alpha expressed in CHO cells, by using [3H]5-HT as radioligand; format: cell-based
In short: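 Competition binding on CHO-cell membranes (20-60 μg protein) in 50 mM Tris, 5 mM MgCl2, 0.1% ascorbic acid, pH 7.4. Nonspecific binding defined with excess serotonin. 11 drug concentrations, each in duplicate. Incubated 1 h at room temperature, protected from light, then filtered and scintillation counted. IC50 taken from a one-site fit; Ki by Cheng-Prusoff.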

[5] = molecular target: D(3) dopamine receptor (Rattus norvegicus, UniProt P19020); experiment: In vitro binding affinity against cloned mammalian Dopamine receptor D3 expressed in CHO cells by, using [3H]-spiperone as radioligand; format: cell-based; settings: read-out: Ki
[6] = system: Rattus norvegicus; experiment: The compound was tested in vivo for biochemical effect against the changes in different brain area levels of DOPA in reserpinized rat limbic system at dose 12.5 uM/kg; Partial effect; format: functional, organism-based
[7] = system: Rattus norvegicus; experiment: The compound was tested in vivo for biochemical effect against the changes in different brain area levels of DOPA in reserpinized rat corpus striatum at dose 12.5 uM/kg; Partial effect; format: functional, organism-based; in short: as §2
[8] = system: Rattus norvegicus; experiment: The compound was tested in vivo for biochemical effect against the changes in different brain area levels of DOPA in reserpinized rat hemispheres (mainly cortex)at dose 12.5 uM/kg; Inactive; format: functional, organism-based
[9] = molecular target: T2, 5-hydroxytryptamine receptor 1B (Homo sapiens, UniProt P28222); experiment: In vitro binding affinity against cloned mammalian 5-hydroxytryptamine 1D receptor beta expressed in CHO cells, by using [3H]5-HT as radioligand; format: cell-based
In short: (§3)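 Membranes from CHO cells stably expressing the cloned receptor, made by mechanical disruption in ice-cold Tris/EDTA/EGTA pH 7.4 and differential centrifugation. [3H]serotonin at 1.7 nM in 50 mM Tris, 5 mM MgCl2, 0.1% ascorbic acid, pH 7.4. 11 drug concentrations in duplicate, 1 h at room temperature protected from light, then filtration. Excess serotonin defines nonspecific binding. One-site IC50 fit, Ki by Cheng-Prusoff.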

[10] = system: Rattus norvegicus; experiment: In vivo changes in different brain area levels of 5-HTP in reserpinized rat limbic system.; format: functional; in short: as §1
[11] = system: Rattus norvegicus; experiment: The compound was tested in vivo for biochemical effect against the changes in different brain area levels of 5-HTP in reserpinized rat hemispheres (mainly cortex)at dose 3.1 uM/kg; Inactive; format: functional, organism-based
[12] = system: Rattus norvegicus; experiment: The compound was tested in vivo for biochemical effect against the changes in different brain area levels of DOPA in reserpinized rat limbic system at dose 3.1 uM/kg; Inactive; format: functional, organism-based; in short: as §2
[13] = system: Rattus norvegicus; experiment: The compound was tested in vivo for biochemical effect against the changes in different brain area levels of DOPA in reserpinized rat hemispheres (mainly cortex)at dose 3.1 uM/kg; Inactive; format: functional, organism-based; in short: as §2
[14] = system: Rattus norvegicus; experiment: The compound was tested in vivo for biochemical effect against the changes in different brain area levels of 5-HTP in reserpinized rat limbic system at dose 3.1 uM/kg; Inactive; format: functional, organism-based
[15] = system: Rattus norvegicus; experiment: The compound was tested in vivo for biochemical effect against the changes in different brain area levels of DOPA in reserpinized rat corpus striatum at dose 3.1 uM/kg; Inactive; format: functional, organism-based; in short: as §2
[16] = system: Rattus norvegicus; experiment: The compound was tested in vivo for biochemical effect against the changes in different brain area levels of 5-HTP in reserpinized rat corpus striatum at dose 3.1 uM/kg; Inactive; format: functional, organism-based
[17] = molecular target: T2, 5-hydroxytryptamine receptor 1B; experiment: The compound was tested in vitro for binding affinity against cloned mammalian 5-hydroxytryptamine 1D receptor beta expressed in CHO cells, by using [3H]5-HT as radioligand; format: cell-based; design: concentration or dose not given beside the values; settings: concentration not given here; in short: as §3
[18] = molecular target: T1, D(2) dopamine receptor; experiment: Binding affinity rat Dopamine receptor D2 expressed in CHO-K1 cells by [3H]U-86170 displacement.; format: cell-based
[19] = system: Rattus norvegicus; experiment: The compound was tested in vivo for biochemical effect against the changes in different brain area levels of DOPA in reserpinized rat limbic system; format: functional
In short: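 Rats (male Sprague-Dawley, 200-300 g) received reserpine 5 mg/kg sc 18 h before. Injections 5 mL/kg at neutral pH. DOPA accumulation measured by HPLC with electrochemical detection as an index of DA or NE synthesis rate. Four to six dose levels, n = 4. ED50 from a sigmoidal fit.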

[20] = system: Rattus norvegicus; experiment: The compound was tested in vivo for biochemical effect against the changes in different brain area levels of DOPA in reserpinized rat hemispheres (mainly cortex)at dose 12.5 uM/kg; inactive; format: functional, organism-based; in short: as §2
[21] = system: Rattus norvegicus; experiment: The compound was tested in vivo for biochemical effect against the changes in different brain area levels of DOPA in reserpinized rat corpus striatum; format: functional; in short: as §2

Sequence of 5-hydroxytryptamine receptor 1D (P28221 whole entry): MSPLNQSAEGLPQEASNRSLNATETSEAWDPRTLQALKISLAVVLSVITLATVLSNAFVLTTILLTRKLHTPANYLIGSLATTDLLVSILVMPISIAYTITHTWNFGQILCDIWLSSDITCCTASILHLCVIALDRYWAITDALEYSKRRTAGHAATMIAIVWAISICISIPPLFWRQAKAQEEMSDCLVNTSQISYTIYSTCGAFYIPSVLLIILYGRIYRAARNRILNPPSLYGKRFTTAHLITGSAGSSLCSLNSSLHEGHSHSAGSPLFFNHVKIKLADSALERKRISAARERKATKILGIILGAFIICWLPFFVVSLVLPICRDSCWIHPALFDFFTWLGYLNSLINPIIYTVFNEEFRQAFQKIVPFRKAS
T2 sequence (P28222 whole entry): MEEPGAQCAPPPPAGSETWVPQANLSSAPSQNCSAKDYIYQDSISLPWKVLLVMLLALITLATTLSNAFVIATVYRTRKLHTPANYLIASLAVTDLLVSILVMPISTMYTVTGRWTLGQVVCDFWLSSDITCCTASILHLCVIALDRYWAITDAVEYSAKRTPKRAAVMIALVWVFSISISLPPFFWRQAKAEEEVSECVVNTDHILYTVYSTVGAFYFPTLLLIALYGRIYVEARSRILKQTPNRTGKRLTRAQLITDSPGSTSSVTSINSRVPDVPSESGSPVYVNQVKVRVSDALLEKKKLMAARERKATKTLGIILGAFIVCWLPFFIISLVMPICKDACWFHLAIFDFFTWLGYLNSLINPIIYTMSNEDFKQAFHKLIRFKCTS
T1 sequence (P61169 whole entry): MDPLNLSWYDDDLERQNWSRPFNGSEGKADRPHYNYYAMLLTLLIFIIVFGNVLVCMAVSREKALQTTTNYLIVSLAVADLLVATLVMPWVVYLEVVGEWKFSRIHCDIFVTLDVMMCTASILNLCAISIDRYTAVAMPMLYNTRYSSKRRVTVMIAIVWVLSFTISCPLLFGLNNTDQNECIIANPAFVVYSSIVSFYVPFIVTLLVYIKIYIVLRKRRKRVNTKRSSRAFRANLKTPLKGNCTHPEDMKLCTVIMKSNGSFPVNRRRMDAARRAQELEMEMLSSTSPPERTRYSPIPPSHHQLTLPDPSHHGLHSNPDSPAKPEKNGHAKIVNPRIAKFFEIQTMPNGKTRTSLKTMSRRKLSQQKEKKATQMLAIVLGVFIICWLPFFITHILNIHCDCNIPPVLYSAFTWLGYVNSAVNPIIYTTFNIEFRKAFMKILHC
Sequence of D(3) dopamine receptor (P19020 whole entry): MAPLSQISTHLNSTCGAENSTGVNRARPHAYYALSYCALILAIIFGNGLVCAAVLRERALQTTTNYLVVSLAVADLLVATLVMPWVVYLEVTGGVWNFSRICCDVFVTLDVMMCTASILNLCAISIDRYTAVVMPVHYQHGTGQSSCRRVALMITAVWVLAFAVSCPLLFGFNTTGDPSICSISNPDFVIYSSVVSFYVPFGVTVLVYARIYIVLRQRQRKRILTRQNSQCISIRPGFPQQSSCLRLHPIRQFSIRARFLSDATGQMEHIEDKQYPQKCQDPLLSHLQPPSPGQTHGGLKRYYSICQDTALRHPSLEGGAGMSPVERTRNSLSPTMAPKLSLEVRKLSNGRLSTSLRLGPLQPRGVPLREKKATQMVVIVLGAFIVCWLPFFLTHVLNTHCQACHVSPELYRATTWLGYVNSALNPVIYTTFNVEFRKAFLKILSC

SMILES: CCCN(CCc1cccs1)C1CCc2ccc3[nH]cc(C=O)c3c2C1 (stereo not given)
- Ki [1]: 25 nM
- ED50 [2]: 0.044 µmol/kg
- ED50 [3]: 0.11 µmol/kg
- Ki [4]: 2 nM
- Ki [5]: 48 nM
- ED50 [6]: Weak activity
- ED50 [7]: Weak activity
- ED50 [8]: inactive
- Ki [9]: 46 nM
- ED50 [10]: 0.082 µmol/kg

SMILES: CCCN(Cc1ccccc1)C1CCc2ccc3[nH]cc(C=O)c3c2C1 (stereo not given)
- Ki [1]: 90 nM
- ED50 [11]: inactive
- ED50 [12]: inactive
- ED50 [13]: inactive
- Ki [4]: 33 nM
- Ki [5]: 115 nM
- ED50 [14]: inactive
- Ki [9]: 992 nM
- ED50 [15]: inactive
- ED50 [16]: inactive

SMILES: CCCN(CCCc1ccccc1)C1CCc2ccc3[nH]cc(C=O)c3c2C1 (stereo not given)
- Ki [1]: 13 nM
- Ki [4]: 2 nM
- Ki [5]: 42 nM
- Ki [9]: 11 nM

SMILES: CCCN(C)C1CCc2ccc3[nH]ccc3c2C1 (stereo not given)
- Ki [4]: 170 nM
- Ki [5]: 113 nM
- inhibition [17]: < 45%
- Ki [18]: 33 nM

SMILES: CCCN(CCC)CC1CCc2ccc3[nH]ccc3c2C1 (stereo not given)
- Ki [18]: > 1000 nM

SMILES: CCCNC1CCc2ccc3[nH]cc(C=O)c3c2C1 (stereo not given)
- Ki [1]: 60 nM
- Ki [4]: 27 nM
- Ki [9]: 227 nM

SMILES: CCCN(CCc1ccccc1)C1CCc2ccc3[nH]cc(C=O)c3c2C1 (stereo not given)
- Ki [1]: 62 nM
- Ki [4]: 2.8 nM
- Ki [5]: 81 nM
- Ki [9]: 56 nM

SMILES: CCCN(CC1CC1)C1CCc2ccc3[nH]ccc3c2C1 (stereo not given)
- ED50 [2]: 0.11 µmol/kg
- ED50 [19]: 1.18 µmol/kg
- ED50 [20]: inactive
- ED50 [3]: 0.18 µmol/kg
- Ki [4]: 75 nM
- Ki [5]: 50 nM
- inhibition [17]: < 45%
- ED50 [10]: 0.11 µmol/kg
- ED50 [21]: 1.4 µmol/kg
- Ki [18]: 33 nM

SMILES: CCCN(CCc1ccccc1)C1CCc2ccc3[nH]ccc3c2C1 (stereo not given)
- Ki [1]: 5.5 nM
- Ki [4]: 7.4 nM
- Ki [5]: 18 nM
- Ki [9]: 249 nM

SMILES: CCCN(C)C1CCc2ccc3[nH]cc(C=O)c3c2C1 (stereo not given)
- Ki [1]: 151 nM
- Ki [4]: 16 nM
- Ki [5]: 258 nM
- Ki [9]: 109 nM

SMILES: CCCN(CC(C)C)[C@@H]1CCc2ccc3[nH]cc(C=O)c3c2C1
- Ki [1]: 28 nM
- Ki [4]: 6.5 nM
- Ki [5]: 100 nM

SMILES: CCCN(CCCCN1C(=O)CC(C)(C)CC1=O)[C@@H]1CCc2ccc3[nH]ccc3c2C1
- Ki [18]: 6.5 nM

SMILES: CCCNC1CCc2ccc3[nH]ccc3c2C1 (stereo not given)
- Ki [4]: 69 nM
- Ki [5]: 115 nM
- Ki [9]: 483 nM
- Ki [18]: 48 nM

SMILES: CCCN(CCCc1ccccc1OC)C1CCc2ccc3[nH]ccc3c2C1 (stereo not given)
- Ki [4]: 2.5 nM
- Ki [5]: 10 nM
- Ki [9]: 40 nM
- Ki [18]: 4.8 nM

SMILES: CCCN(CCCCN1C(=O)CC(C)(C)CC1=O)C1CCc2ccc3[nH]cc(C=O)c3c2C1 (stereo not given)
- Ki [1]: 136 nM
- Ki [4]: 9.8 nM
- Ki [5]: 450 nM
- Ki [9]: 115 nM

From ChEMBL document CHEMBL1128739, “Structure-activity relationships in the 8-amino-6,7,8,9-tetrahydro-3H-benz[e]indole ring system. 2. Effects of 8-amino nitrogen substitution on serotonin receptor binding and pharmacology” (J Med Chem, 1995)
